Tested on: MS2 coat protein
Test: apparent Kd, MS2 coat protein; higher = weaker binding; RNA-MaP array
Method in brief: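 Designed RNAs were produced on an Illumina sequencing chip by transcription of sequenced DNA templates. Binding to fluorescently labeled MS2 coat protein (1.5 nM to 3 μM) was measured at room temperature with or without input ligand. The apparent Kd is the median of per-cluster binding-curve fits. Designs were excluded when measured on fewer than 10 clusters.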

[1] = designed as: OFF switch for flavin mononucleotide, no ligand
[2] = ligand present: flavin mononucleotide, designed as: OFF switch for flavin mononucleotide
[3] = designed as: ON switch for flavin mononucleotide, no ligand
[4] = ligand present: flavin mononucleotide, designed as: ON switch for flavin mononucleotide

Sequence	apparent Kd [1]	apparent Kd [2]	apparent Kd [3]	apparent Kd [4]
GGGAAACAUGAGGAUCACCCAUGUAAGGAUAUAGAAGAUUCAACAUUCAAGAAUGAGACUAGAAGGUACAGAUC	20.2 nM	17.9 nM		
GGGAUUCGUGUUAGGAUAUUGAGGUGUAUUCCCGACAAGAAGGAACAUGAGGAUCACCCAUGUUGGGAACUGUG	33.9 nM	62.6 nM		
GGGUAACCAGUUAGGAUAUUGAAUAGUUUGAUGUUCAAGAAGGAACAUGAGGAUCACCCAUGUAUGGGACUAGA	139 nM	174 nM		
GGUCGUCUAGUUAGGAUAUCAUUAUUAGAUUAAAUUGAGAAGGAACAUGAGGAUCACCCAUGUCGACAACUAUC	7.13 nM	8.12 nM		
GGUUUGAACAAGAAGGUGAGUCACGAGACCCUGGGAUCUCGGGACAUGAGGAUCACCCAUGUCGUCAAGGAUAUUGUGGUGUUU			769 nM	191 nM
GUAACACUGUCAUCGCCGACAUGAGGAUCACCCAUGUGUAAGAGAAGGACCGAGACCGGGAAAUGGUAGGAUAUCUGUGGGUAG	45.1 nM	84.5 nM		
GUAUGGGCGUAACAUGAGGAUCACCCAUGUCCGAAUGCGAUGAGAAGGCCACAUAGUUGGCUGAUGGAGGAUAUCAAAGUAUAU	97.9 nM	70.8 nM		
GUCAACGAAGGAUAUACAGGGAUACCCGUCGAGUACGGAGCACAUGAGGAUCACCCAUGUAGAAGGUCGGUGUG	52 nM	142 nM		
GUCGAUUUUAAAUUGACAUGAGGAUCACCCAUGUCUUUAAUCAGAAGGCGGACAACAUUAUGUGCCGAGGAUAUGAUUGGAUCC			14.2 nM	11.3 nM
GUCGCGUAGCAAGGAUAUGCAAAGAGGAAAACUGCAGAAGGUGCCAUUAAAGGACAUGAGGAUCACCCAUGUGCAUUAUCCACA			53.4 nM	30.9 nM
GUGAUCAUCCGAGGAUAUUUUUCAUAGGCAUAAGGGGACAUGAGGAUCACCCAUGUAAACACCAUAAAGAAGGCGGGGCAGACC	20 nM	15.3 nM		
GUGCACCGUGAGAAGGCAUAGCACGUGUCGCUGACAUGAGGAUCACCCAUGUGUUGUAAAGUGCAUGAGGAUAUCAGCCAUAGG			42.3 nM	10.4 nM
GUGCGAAUGCAAGGAUAUGUCACAUAAACUGGAACAGAAGGUGCUGCUGAACAUGAGGAUCACCCAUGUACUUGACCGGCAACU			7.6 nM	6.81 nM
GUUAUAAUUACCAAGGAUAUCACAAGGCUUACAUGAGGAUCACCCAUGUUAAUACUCACAGACCGUGAGAAGGUGGCAAGAUCGAU			21.4 nM	16 nM
GUUCCCAUAUCAGGAUAUAUUUCACAUGAGGAUCACCCAUGUUACCCGUGAAGUCGACUCUAUGUAUAGAAGGGAUGAUGGGCC	55.4 nM	43.7 nM		
GUUUACAAUGUCAGGAUAUCACAGCGUACAAAUGUUGAGAAGGGACAUGAGGAUCACCCAUGUACACACCUCUU	8.04 nM	9.29 nM		
GUUUUUUAAGGAUAUUCUAUUUCUAACAUGAGGAUCACCCAUGUACCCUCGUGCUAGCGAGAAGAAGGUAACAAAC	546 nM	427 nM		
UAAACAUGAGGAUCACCCAUGUAUUGGAGUAACCGCAAGAGGAGAAGGACCGGAGUGAGAUUAUGGUAGGAUAUCCCAACUACA			17.6 nM	12.1 nM
UAAAGAGAAGGAUAUACAGGAAGAAAAGCCUCACAAUCGUAACAUGAGGAUCACCCAUGUAGAAGGACUAACAA	38.7 nM	29.5 nM		
UAACGUACAAAAGGAUAUGCCAAUAGAAAGAUCUUACAAUAAACACAUGAGGAUCACCCAUGUAAGCAGAAGGUUUGGAAACAA	12.4 nM	10.2 nM		
UACAAACCGUUAGAUGGGACAUGAGGAUCACCCAUGUAUAACAGAAGGUCAAAUUGAAACAUUCAGAAGGAUAUGUCAUACAAA	85.3 nM	59.5 nM		
UACUUGAAGUUGCAGGAUAUUUAGGAUCUAACAUGAGGAUCACCCAUGUUAUAUGAGAGACGUAUAAAGAAGGGCAGCGUGAUAGA			9.4 nM	5.9 nM
UAUACACAUCCACAUGAGGAUCACCCAUGUGUGCCUCGUUCCGAGGAUAUGGGCCACGAUGUUUCCCAGAAGGCGGUCGCUAUA	15 nM	12.7 nM		
